Values after ≈ are worked out from the molar mass of the structure shown. Active and inactive are the calls of the source. The rule behind the calls is not given here.
Legend:
[1] = test system: Mycobacterium tuberculosis; experiment: Antitubercular activity against Mycobacterium tuberculosis H37Rv ATCC 27294/XDR-TB incubated for 28 days by agar dilution method; type: functional; settings: 672 h
Procedure, shortened: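 Agar dilution: two-fold dilutions in Middlebrook 7H11 agar with OADC. Inoculum from fresh 7H11/OADC slants adjusted to 1 mg/mL wet weight in 0.05% Tween 80 saline, diluted 10^-2 (~10⁷ cfu/mL); 5 µL spotted per tube. Incubated 37 °C; MIC, lowest concentration fully inhibiting growth, read after 28 days, in triplicate.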

Escherichia coli [2] = experiment: Antibacterial activity against Escherichia coli at 1 mg/ml incubated for 18 hrs by well plate technique; type: functional; settings: for zone of inhibition at 1000 µg/mL: read-out: DIZ
Procedure, shortened: (§1)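 Bacteria kept on nutrient agar at 37 °C, grown statically in nutrient broth (start ~10-100 cfu/mL) at 37 °C for 18-24 h. Suspensions diluted in saline and spread on nutrient agar, then wells cut with a cork borer. Compound in DMSO at 1 or 0.5 mg/mL added to wells, 37 °C, 18 h. Inhibition zone diameter measured minus DMSO value; triplicate; streptomycin standard.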

Escherichia coli [3] = experiment: Antibacterial activity against Escherichia coli at 0.5 mg/ml incubated for 18 hrs by well plate technique; type: functional; settings: for zone of inhibition at 500 µg/mL: read-out: DIZ; procedure, shortened: as §1
Staphylococcus aureus [4] = experiment: Antibacterial activity against Staphylococcus aureus at 1 mg/ml incubated for 18 hrs by well plate technique; type: functional; settings: for zone of inhibition at 1000 µg/mL: read-out: DIZ; procedure, shortened: as §1
Staphylococcus aureus [5] = experiment: Antibacterial activity against Staphylococcus aureus at 0.5 mg/ml incubated for 18 hrs by well plate technique; type: functional; settings: for zone of inhibition at 500 µg/mL: read-out: DIZ; procedure, shortened: as §1
Pseudomonas aeruginosa [6] = experiment: Antibacterial activity against Pseudomonas aeruginosa at 1 mg/ml incubated for 18 hrs by well plate technique; type: functional; settings: for zone of inhibition at 1000 µg/mL: read-out: DIZ; procedure, shortened: as §1
Pseudomonas aeruginosa [7] = experiment: Antibacterial activity against Pseudomonas aeruginosa at 0.5 mg/ml incubated for 18 hrs by well plate technique; type: functional; settings: for zone of inhibition at 500 µg/mL: read-out: DIZ; procedure, shortened: as §1
Salmonella typhi [8] = experiment: Antibacterial activity against Salmonella typhi at 1 mg/ml incubated for 18 hrs by well plate technique; type: functional, Salmonella enterica subsp. enterica serovar Typhi; settings: for zone of inhibition at 1000 µg/mL: Salmonella enterica, read-out: DIZ
Procedure, shortened: (§2)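 Well diffusion on nutrient agar; strains kept on nutrient agar at 37 °C, grown statically in nutrient broth 18-24 h at 37 °C, diluted in saline, 0.1 ml spread per plate. Compounds in DMSO at 1 and 0.5 mg/mL added to cork-bored wells; 18 h at 37 °C. Inhibition zone diameter measured, DMSO value subtracted; triplicate; streptomycin reference.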

Salmonella typhi [9] = experiment: Antibacterial activity against Salmonella typhi at 0.5 mg/ml incubated for 18 hrs by well plate technique; type: functional, Salmonella enterica subsp. enterica serovar Typhi; settings: for zone of inhibition at 500 µg/mL: Salmonella enterica, read-out: DIZ; procedure, shortened: as §2
Aspergillus flavus [10] = experiment: Antifungal activity against Aspergillus flavus at 1 mg/ml incubated for 3 days; type: functional; settings: for zone of inhibition at 1000 µg/mL: 72 h, read-out: IZ
Procedure, shortened: (§3)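 Well plate method on potato dextrose agar. Fungal stock suspended in distilled water with Tween 80 and swabbed over plates. Samples in DMSO at 1 and 0.5 mg/mL added to wells, incubated 25 °C for 3 days, then scored for inhibition zones; fluconazole standard.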

Aspergillus flavus [11] = experiment: Antifungal activity against Aspergillus flavus at 0.5 mg/ml incubated for 3 days; type: functional; settings: for zone of inhibition at 500 µg/mL: 72 h, read-out: IZ; procedure, shortened: as §3
[12] = test system: Chrysosporium keratinophilum; experiment: Antifungal activity against Chrysosporium keratinophilum at 1 mg/ml incubated for 3 days; type: functional; settings: for zone of inhibition at 1000 µg/mL: 72 h, read-out: IZ; procedure, shortened: as §3
[13] = test system: Chrysosporium keratinophilum; experiment: Antifungal activity against Chrysosporium keratinophilum at 0.5 mg/ml incubated for 3 days; type: functional; settings: for zone of inhibition at 500 µg/mL: 72 h, read-out: IZ; procedure, shortened: as §3
Candida albicans [14] = experiment: Antifungal activity against Candida albicans at 1 mg/ml incubated for 3 days; type: functional; settings: for zone of inhibition at 1000 µg/mL: 72 h, read-out: IZ; procedure, shortened: as §3
Candida albicans [15] = experiment: Antifungal activity against Candida albicans at 0.5 mg/ml incubated for 3 days; type: functional; settings: for zone of inhibition at 500 µg/mL: 72 h, read-out: IZ; procedure, shortened: as §3
[16] = Antioxidant activity assessed as DPPH radical scavenging activity incubated for 10 mins by UV-visible spectrometry; type: physicochemical
Procedure, shortened: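 DPPH free-radical scavenging; absorbance read at 517 nm against a methanol blank. % scavenging = (A control − A sample)/A control × 100.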

[17] = Salmonella enterica subsp. enterica serovar Typhi

Structure (SMILES) | MIC [1] [µg/mL] | zone of inhibition at 1000 µg/mL (Escherichia coli [2]) [mm] | zone of inhibition at 500 µg/mL (Escherichia coli [3]) [mm] | zone of inhibition at 1000 µg/mL (Staphylococcus aureus [4]) [mm] | zone of inhibition at 500 µg/mL (Staphylococcus aureus [5]) [mm] | zone of inhibition at 1000 µg/mL (Pseudomonas aeruginosa [6]) [mm] | zone of inhibition at 500 µg/mL (Pseudomonas aeruginosa [7]) [mm] | zone of inhibition at 1000 µg/mL (Salmonella typhi [8]) [mm] | zone of inhibition at 500 µg/mL (Salmonella typhi [9]) [mm] | inhibition zone (IZ) (Aspergillus flavus [10]) | inhibition zone (IZ) (Aspergillus flavus [11]) | inhibition zone (IZ) [12] | inhibition zone (IZ) [13] | inhibition zone (IZ) (Candida albicans [14]) | inhibition zone (IZ) (Candida albicans [15]) | inhibition (INH) [16] [%] | zone of inhibition at 1000 µg/mL (Aspergillus flavus [10]) [mm] | zone of inhibition at 500 µg/mL (Aspergillus flavus [11]) [mm] | zone of inhibition at 1000 µg/mL [12] [mm] | zone of inhibition at 500 µg/mL [13] [mm] | further results
Cc1nn2c(-c3nc4cc([N+](=O)[O-])ccc4[nH]3)c(-c3ccc(F)cc3)nc2s1 | 50 (≈ 127 µM) | 4 | 2 | 3 | 2 | 1 | 3 | 2 | 1 | inactive | inactive | inactive | inactive | inactive | inactive | 25.9 | – | – | – | – | –
Cc1ccc(-c2nc3sc(-c4ccc(Cl)cc4)nn3c2-c2nc3cc(Cl)ccc3[nH]2)cc1 | 25 (≈ 52.5 µM) | 4 | 2 | 3 | 3 | 4 | 3 | 3 | 2 | – | – | – | – | – | – | 31.9 | 3 | 2 | 3 | 2 | zone of inhibition at 1000 µg/mL (Candida albicans [14]): 4 mm; zone of inhibition at 500 µg/mL (Candida albicans [15]): 3 mm
COc1ccc(-c2nc3sc(-c4ccc(F)cc4)nn3c2-c2nc3cc([N+](=O)[O-])ccc3[nH]2)cc1 | 12.5 (≈ 25.7 µM) | 5 | 3 | 5 | 3 | 6 | 3 | 4 | 3 | – | – | – | – | – | – | 30.8 | 5 | 3 | 4 | 2 | zone of inhibition at 1000 µg/mL (Candida albicans [14]): 5 mm; zone of inhibition at 500 µg/mL (Candida albicans [15]): 2 mm
Cc1ccc(-c2nc3sc(C)nn3c2-c2nc3cc([N+](=O)[O-])ccc3[nH]2)cc1 | 50 (≈ 128 µM) | – | – | – | – | – | – | – | – | inactive | inactive | inactive | inactive | inactive | inactive | 28.9 | – | – | – | – | diameter of the inhibition zone (DIZ) (Escherichia coli [2]): inactive; diameter of the inhibition zone (DIZ) (Escherichia coli [3]): inactive; diameter of the inhibition zone (DIZ) (Staphylococcus aureus [4]): inactive; diameter of the inhibition zone (DIZ) (Staphylococcus aureus [5]): inactive; diameter of the inhibition zone (DIZ) (Pseudomonas aeruginosa [6]): inactive; diameter of the inhibition zone (DIZ) (Pseudomonas aeruginosa [7]): inactive; diameter of the inhibition zone (DIZ) (Salmonella typhi [8]; [17]): inactive; diameter of the inhibition zone (DIZ) (Salmonella typhi [9]; [17]): inactive

Source: ChEMBL document CHEMBL3414425, “Synthesis and biological evaluation of new imidazo[2,1-b][1,3,4]thiadiazole-benzimidazole derivatives” (Eur J Med Chem, 2015)
